In ChEMBL document CHEMBL3393007, “IND-2, a pyrimido[1″,2″:1,5]pyrazolo[3,4-b]quinoline derivative, circumvents multi-drug resistance and causes apoptosis in colon cancer cells” (Bioorg Med Chem, 2015):
Calls of active or inactive are those of the source.

Tests used:
HEK293 [1] = experiment: Cytotoxicity against HEK293 cells expressing ABCG2 gene assessed as reduction in cell viability at 0.001 to 100 uM after 72 hrs by MTT assay; format: functional, cell-based; conditions: Homo sapiens
How it was run: (§1)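 HEK293 stably overexpressing ABCB1 or ABCG2 (R2), with empty-vector HEK293/pcDNA3.1 as the parental control, grown in DMEM with 10% FBS at 37 °C and 5% CO2. Cells were trypsinised and seeded at 5×10^3 cells/well, then exposed to serial concentrations for 72 hr. MTT (4 mg/mL) was added for 4 hr, formazan dissolved in DMSO, and A570 read. IC50 from survival curves (Bliss method), means ± SD of triplicates.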

[2] = Cytotoxicity against human S1 cells after 72 hrs by MTT assay; format: functional, cell-based; conditions: S1, 72 h
How it was run: (§2)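 Seeding was 6×10^3 cells/well (MDCK, NIH/3T3, MCF-7, MDA-MB-231, LS-180, LS-174, LoVo, S1) after trypsinisation, in DMEM with 10% FBS. Compound at 0.1–100 μM for 72 hr, then MTT (4 mg/mL) for 4 hr. Formazan dissolved in DMSO, absorbance at 570 nm. IC50 by Bliss method; means ± SD, ≥3 experiments in triplicate.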

A2780 = experiment: Cytotoxicity against human A2780 cells after 72 hrs by MTT assay; format: functional, cell-based; conditions: A2780, 72 h
How it was run: (§3)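 MTT assay over 0.1–100 μM with a 72 hr exposure, then 4 hr with MTT (4 mg/mL). Formazan dissolved in DMSO, A570 read. IC50 from survival curves (Bliss method); three independent experiments in triplicate; 100 μM taken as cut-off.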

HCT-116 [3] = experiment: Induction of mitochondrial membrane potential loss in human HCT116 cells at 1 uM after 4 hrs by mitotracker red and Alexa Fluor 488 annexin V staining based flow cytometry; format: functional
How it was run: (§4)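 HCT-116 cells in 6-well plates, in complete medium, were exposed to 0, 1 or 10 μM for 4 hr. Harvested cells were stained with MitoTracker Red (4 μL of 10 μM working solution per mL) for 30 min at 37 °C, washed, then given Alexa Fluor 488 annexin V for 15 min in annexin-binding buffer. Flow cytometry emission at 530 and 585 nm; two independent experiments in triplicate.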

HCT-116 [4] = experiment: Induction of mitochondrial membrane potential loss in human HCT116 cells after 4 hrs by mitotracker red and Alexa Fluor 488 annexin V staining based flow cytometry; format: functional, cell-based; how it was run: as §4
[5] = target: T1, Nuclear receptor subfamily 1 group I member 2 (Homo sapiens, UniProt O75469); experiment: Transactivation of human PXR expressed in human HepG2 cells co-expressing pGL3-CYP3A4-luciferase gene assessed as increase in CYP3A4 promoter activity at 10 uM after 24 hrs by luciferase reporter gene assay; conditions: hepg2, 24 h
T1 sequence (O75469 whole entry): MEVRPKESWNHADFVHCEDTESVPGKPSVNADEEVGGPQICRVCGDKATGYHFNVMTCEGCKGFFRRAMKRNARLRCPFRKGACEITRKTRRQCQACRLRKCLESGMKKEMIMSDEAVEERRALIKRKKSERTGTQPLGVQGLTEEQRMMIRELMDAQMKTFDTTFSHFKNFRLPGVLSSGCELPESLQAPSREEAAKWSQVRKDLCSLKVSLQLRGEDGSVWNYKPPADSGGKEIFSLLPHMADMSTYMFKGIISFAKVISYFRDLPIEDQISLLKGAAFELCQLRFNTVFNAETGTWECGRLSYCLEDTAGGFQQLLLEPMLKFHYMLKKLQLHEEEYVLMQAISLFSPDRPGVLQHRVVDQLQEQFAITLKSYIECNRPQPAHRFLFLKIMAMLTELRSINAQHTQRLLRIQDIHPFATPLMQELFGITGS

[6] = Cytotoxicity against human LS180 cells after 72 hrs by MTT assay; format: functional, cell-based; conditions: LS180, 72 h; how it was run: as §2
[7] = Cytotoxicity against human HCT15 cells after 72 hrs by MTT assay; format: functional, cell-based; conditions: HCT-15, 72 h
How it was run: (§5)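 HCT-116, HCT-15, HT-29, DU-145, PC-3 or HEK293/pcDNA3.1 cells in DMEM with 10% FBS were trypsinised and seeded at 5×10^3 cells/well. They received compound at 0.1–100 μM for 72 hr, then MTT (4 mg/mL) for 4 hr. Formazan was dissolved in DMSO and A570 read. IC50 by Bliss method from survival curves; ≥3 experiments, each in triplicate.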

HCT-15 = experiment: Induction of morphological changes in human HCT15 cells at 0.5 to 10 uM after 68 hrs by inverted microscopy; format: functional, cell-based
How it was run: (§6)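 HCT-116, HCT-15 and HEK293 cells were treated with 0, 0.5, 2 or 10 μM for 68 hr. Each treatment was in triplicate. Cells were photographed under an inverted microscope at 20X and representative images shown.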

LoVo = experiment: Cytotoxicity against human LoVo cells after 72 hrs by MTT assay; format: functional, cell-based; how it was run: as §2
MCF7 = experiment: Cytotoxicity against human MCF7 cells after 72 hrs by MTT assay; format: functional, cell-based; conditions: MCF7, 72 h; how it was run: as §2
HepG2 [8] = experiment: Cytotoxicity against human HepG2 cells assessed as reduction in cell viability at 10 uM after 24 hrs by Celltiter-Glo luminescent cell viability assay; format: cell-based; conditions: hepg2, 24 h
How it was run: (§7)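 Viability of HepG2 cells was measured in parallel with the PXR reporter assay. Cells were transfected, plated at 10,000/well in phenol red-free DMEM with 5% charcoal/dextran-treated FBS, and treated 24 hr with 1 or 10 μM or DMSO. ATP was quantified by CellTiter-Glo luminescence. Means ± SD of triplicates, t-test versus DMSO.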

HT-29 = experiment: Cytotoxicity against human HT-29 cells after 72 hrs by MTT assay; format: functional, cell-based; conditions: HT-29, 72 h; how it was run: as §5
[9] = Cytotoxicity against drug-resistant human S1-M1-80 cells expressing ABCG2 G482 mutant after 72 hrs by MTT assay relative to topotecan; format: functional
[10] = Cytotoxicity against human HCT116 cells after 72 hrs by MTT assay; format: functional, cell-based; conditions: HCT-116, 72 h; how it was run: as §5
HepG2 [11] = experiment: Cytotoxicity against human HepG2 cells after 72 hrs by MTT assay; format: functional, cell-based; conditions: HepG2, 72 h; how it was run: as §3
[12] = target: T1, Nuclear receptor subfamily 1 group I member 2; experiment: Transactivation of human PXR expressed in human HepG2 cells co-expressing pGL3-CYP3A4-luciferase gene assessed as increase in CYP3A4 promoter activity at 1 uM after 24 hrs by luciferase reporter gene assay; format: ADME, cell-based; conditions: hepg2, 24 h
How it was run: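 HepG2 cells were transiently cotransfected with pcDNA3-hPXR and pGL3-CYP3A4-luc; after 24 hr they were plated at 10,000/well in phenol red-free DMEM with 5% charcoal-stripped FBS. […] Activity expressed as fold over DMSO; three independent experiments.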

HCT-116 [13] = experiment: Induction of DNA fragmentation in human HCT116 cells at 2.5 uM after 6 hrs by ethidium bromide staining based agarose gel electrophoresis; format: functional, cell-based
How it was run: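 HCT-116 cells were cultured with or without 2.5 μM for 6 hr. Genomic DNA was extracted with a purification kit, resolved on 1% agarose gels at 40 V, stained with ethidium bromide and photographed, with untreated DNA loaded at 500 ng and 1 μg.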

[14] = Cytotoxicity against human LS174 cells after 72 hrs by MTT assay; format: functional, cell-based; conditions: LS174, 72 h; how it was run: as §2
2008 = experiment: Cytotoxicity against human 2008 cells after 72 hrs by MTT assay; format: functional, cell-based; conditions: Homo sapiens, 2008, 72 h; how it was run: as §3
[15] = Cytotoxicity against mouse NIH/3T3 cells after 72 hrs by MTT assay; format: cell-based; conditions: NIH3T3, 72 h; how it was run: as §2
HCT-116 [16] = experiment: Induction of morphological changes in human HCT116 cells at 0.5 to 10 uM after 68 hrs by inverted microscopy; format: functional, cell-based; how it was run: as §6
HepG2 [17] = experiment: Cytotoxicity against human HepG2 cells assessed as reduction in cell viability at 1 uM after 24 hrs by Celltiter-Glo luminescent cell viability assay; format: cell-based; conditions: hepg2, 24 h; how it was run: as §7
DU-145 = experiment: Cytotoxicity against human DU145 cells after 72 hrs by MTT assay; format: functional, cell-based; conditions: DU-145, 72 h; how it was run: as §5
HCT-116 [18] = experiment: Induction of mitochondrial membrane potential loss in human HCT116 cells at 10 uM after 4 hrs by mitotracker red and Alexa Fluor 488 annexin V staining based flow cytometry; format: functional; how it was run: as §4
HEK293 [19] = experiment: Cytotoxicity against HEK293 cells expressing ABCB1 gene assessed as reduction in cell viability at 0.001 to 100 uM after 72 hrs by MTT assay; format: functional, cell-based; conditions: Homo sapiens; how it was run: as §1
[20] = Cytotoxicity against drug-resistant human S1-M1-80 cells expressing ABCG2 G482 mutant after 72 hrs by MTT assay relative to SN-38; format: functional
HEK293 [21] = experiment: Cytotoxicity against HEK293 cells expressing pcDNA3.1 after 72 hrs by MTT assay; format: cell-based; conditions: Homo sapiens, HEK293, 72 h; how it was run: as §5
MDCK = experiment: Cytotoxicity against MDCK cells after 72 hrs by MTT assay; format: cell-based; conditions: Canis lupus familiaris; how it was run: as §2
[22] = Cytotoxicity against human PC3 cells after 72 hrs by MTT assay; format: functional, cell-based; conditions: PC-3, 72 h; how it was run: as §5
HEK293 [23] = experiment: Induction of morphological changes in HEK293 cells at 0.5 to 10 uM after 68 hrs by inverted microscopy; format: cell-based; conditions: human, hek293, 68 h; how it was run: as §6
MDA-MB-231 = experiment: Cytotoxicity against human MDA-MB-231 cells after 72 hrs by MTT assay; format: functional, cell-based; conditions: MDA-MB-231, 72 h; how it was run: as §2
Homo sapiens = organism: Homo sapiens; experiment: Cytotoxicity against drug-resistant human S1-M1-80 cells expressing ABCG2 G482 mutant after 72 hrs by MTT assay; format: functional, cell-based
How it was run: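 S1-M1-80 colon cells (G482 mutant ABCG2), maintained in medium with 80 μM mitoxantrone, tested by MTT alongside parental S1. 72 hr exposure, MTT 4 hr, DMSO solubilisation, A570. IC50 by Bliss method; SN-38 and topotecan run as comparators; means ± SD of triplicate determinations.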

SMILES	IC50 [2] [µM]	IC50 (A2780) [µM]	IC50 (MCF7) [µM]	IC50 [10] [µM]	IC50 (HepG2 [11]) [µM]	IC50 2008 [µM]	IC50 [15] [µM]	IC50 (DU-145) [µM]	IC50 (HEK293 [21]) [µM]	IC50 (MDCK) [µM]	IC50 [22] [µM]	IC50 (MDA-MB-231) [µM]	further results
Cc1cc(Cl)n2nc3nc4ccccc4cc3c2n1	0.8	11.6	7.4	0.6	9.7	17.4	23.6	1.2	7.8	19.7	0.9		Activity (HEK293 [1]): Active; Activity (HCT-116 [3]): 68.46%; Activity (HCT-116 [4]): Dose-dependent effect; Activity [5]: Not Active; IC50 [6]: 1020 nM; IC50 [7]: 671 nM; Activity (HCT-15): Active; IC50 (LoVo): 994 nM; Activity (HepG2 [8]): Toxic; IC50 (HT-29): 791 nM; fold change (FC) [9]: 3; Activity [12]: Not Active; Activity (HCT-116 [13]): Active; IC50 [14]: 875 nM; Activity (HCT-116 [16]): Active; Activity (HepG2 [17]): Non-toxic; Activity (HCT-116 [18]): 98.36%; Activity (HEK293 [19]): Active; fold change (FC) [20]: 3; Activity (HEK293 [23]): Toxic
CCN(CC)CCCNc1cc(C)nc2c3cc4ccccc4nc3nn12	53.7	55.7			89.9	65.3	> 100		41.8		78.5	34.6	
CO[C@H]1/C=C/O[C@@]2(C)Oc3c(C)c(O)c4c(O)c(c(/C=N/N5CCN(C)CC5)c(O)c4c3C2=O)NC(=O)/C(C)=C\C=C\[C@H](C)[C@H](O)[C@@H](C)[C@@H](O)[C@@H](C)[C@H](OC(C)=O)[C@@H]1C [RIFAMPIN]													Activity (HepG2 [8]): Toxic
Cc1cc(N(C)C)n2nc3nc4ccccc4cc3c2n1	58.3	49.9	79.6	53.6	67.9	47.9		28.6			88.8	44.8	
Cc1cc(NCCN(C)C)n2nc3nc4ccccc4cc3c2n1	69.8	> 100		65.8	> 100	> 100	> 100	59.9	93.4	> 100	79.8	48.7	
Cc1cc(NCCCN(C)C)n2nc3nc4ccccc4cc3c2n1	83.4	65.8	> 100		73.2	87.6	> 100		39.9		60.5		
Cc1cc(N2CCOCC2)n2nc3nc4ccccc4cc3c2n1	67.4	> 100	98.4	88.9	> 100	> 100	> 100			> 100	78.3	88.2	
Cc1cc(=O)n2nc3nc4ccccc4cc3c2[nH]1	63.6	74.3			89.5	88.6	98.4		69.6	> 100	46.5		
CCN(CC)CCNc1cc(C)nc2c3cc4ccccc4nc3nn12	44.6	87.5	53.5		67.4	78.1	48.2			41.6	62.5	58.8	
CCc1c2c(nc3ccc(O)cc13)-c1cc3c(c(=O)n1C2)COC(=O)[C@]3(O)CC													Activity (Homo sapiens): inactive
